Where two headings read alike, the source gives them in different places. Marks after values point to notes of the source that are not given here.
Columns and labels:
[1] = type: in vivo, rat; conditions: for Bile/Urine (%): bile share of U excretion / Bile/Urine (%): urine share of U excretion / % Administered Dose Excreted: 24 h; for Reduction (%) of renal uranium vs control / reduction of bone actinide content vs control: 24 h post-metal; for % Administered Dose Excreted: bile + urine; for Renal Conc.: kidneys removed 24 h post-metal; for Kidney U Conc. / Liver U Conc. / Lung U Conc. / Spleen U Conc. / Bone (femur) U Conc.: tissue 24 h post-metal; for Bone (femur) U Conc.: bone + bone marrow; for reduction of bone actinide content vs control: femur
[2] = Multiple dose chelator administration in non-bile duct-cannulated; type: in vivo, rat; conditions: for % Administered Dose Excreted / Total U Excretion: urine + feces
Method in brief: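 Intact rats got uranyl acetate 1 mg U kg−1 s.c. (left flank), then test compound or DTPA 300 µmol kg−1 s.c. (right flank) immediately and at 24-h intervals (4 doses). Rats were caged singly with chow and water ad libitum. Urine and feces were collected every 24 h. Kidneys and other tissues were taken 24 h after the last dose. Uranium was measured by ICP-MS in triplicate; data are mean ± SEM.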

[3] = type: in vivo, rat; conditions: for administered uranium excreted (bile + urine): 24 h collection
Method in brief: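 Bile duct-cannulated rats got uranium 1 mg U kg−1 s.c., then were housed singly in metabolic cages. A single s.c. 300 µmol kg−1 dose of test compound followed at 1, 2 or 4 h post-uranium. Bile and urine were collected for 24 h. Uranium was measured by ICP-MS, triplicate runs averaged. Data are mean ± SEM; one-tailed t-test assuming unequal variances, p<0.05.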

[4] = primates, dose 63.3 µmol kg^−1 day^−1; ref Bergeron et al., 2006b; cited from earlier work
rats = conditions: rodent model; ref Bergeron et al., 2006b; cited from earlier work
[5] = 24 h after last of 4 daily s.c. doses of 300 µmol kg^−1
[6] = Day 1, 300 µmol kg^−1 s.c. daily x 4
[7] = Day 2, 300 µmol kg^−1 s.c. daily x 4
[8] = Day 3, 300 µmol kg^−1 s.c. daily x 4
[9] = Day 4, 300 µmol kg^−1 s.c. daily x 4
[10] = single 300 µmol kg^−1 s.c. dose given 1 h post-uranium
[11] = single 300 µmol kg^−1 s.c. dose given 2 h post-uranium
[12] = single 300 µmol kg^−1 s.c. dose given 4 h post-uranium

## COCCOCCOCCOc1ccc(C2=N[C@@](C)(C(=O)O)CS2)c(O)c1 [compound 9, (S)-4,5-dihydro-2-[2-hydroxy-4-(3,6,9-trioxadecyloxy)phenyl]-4-methyl-4-thiazolecarboxylic acid]
[1]; single dose 150 µmol kg^−1 SC
  Bile/Urine (%): bile share of U excretion: 69%
  Bile/Urine (%): urine share of U excretion: 31%
  Reduction (%) of renal uranium vs control: 55%
  % Administered Dose Excreted: 48.2%
  Renal Conc.: 37 ± 16 ^b µg g^−1
  Kidney U Conc.: 37 ± 16 ^b µg g^−1
  Liver U Conc.: 1.6 ± 0.9 ^c µg g^−1
  Lung U Conc.: 0.16 ± 0.13 µg/g
  Spleen U Conc.: 0.20 ± 0.05 µg/g
  Bone (femur) U Conc.: 2.1 ± 0.5 ^b µg g^−1
[1]; single dose 150 µmol kg^−1 s.c.
  reduction of bone actinide content vs control: 42%
[1]; single dose 300 µmol kg^−1 PO
  Bile/Urine (%): urine share of U excretion: 29%
  Reduction (%) of renal uranium vs control: 57%
  % Administered Dose Excreted: 43.5%
  Renal Conc.: 36 ± 8 ^b µg g^−1
  Kidney U Conc.: 36 ± 8 ^b µg g^−1
  Liver U Conc.: 0.6 ± 0.2 ^c µg g^−1
  Lung U Conc.: 0.10 ± 0.02 ^b µg g^−1
  Spleen U Conc.: 0.13 ± 0.02 ^b µg g^−1
  Bone (femur) U Conc.: 2.7 ± 1.2 µg/g
[1]; single dose 300 µmol kg^−1 PO, listed as C00009
  Bile/Urine (%): bile share of U excretion: 71%
[1]; single dose 300 µmol kg^−1 SC
  Bile/Urine (%): bile share of U excretion: 84%
  Bile/Urine (%): urine share of U excretion: 16%
  Reduction (%) of renal uranium vs control: 66%
  % Administered Dose Excreted: ~52%
  Renal Conc.: 29 ± 6 ^b µg g^−1
  Kidney U Conc.: 29 ± 6 ^b µg g^−1
  Liver U Conc.: 0.9 ± 0.2 ^c µg g^−1
  Lung U Conc.: 0.13 ± 0.02 µg/g
  Spleen U Conc.: 0.18 ± 0.04 µg/g
  Bone (femur) U Conc.: 1.9 ± 0.5 ^b µg g^−1
[1]; single dose 300 µmol kg^−1 SC, listed as C00009
  % Administered Dose Excreted: 51.5%
[1]; single dose 300 µmol kg^−1 s.c.
  reduction of bone actinide content vs control: 48%
[2]; [5]
  Reduction (%) of renal uranium vs control: 62%
  Renal Conc.: 12 ± 2 ^c µg g^−1
[2]; [6]
  Fecal U Excretion: 478 ± 181 µg/kg
  % Administered Dose Excreted: 68.3%
  Total U Excretion: 683 ± 161 ^d µg kg^−1
[2]; Day 1, 300 µmol kg^−1 s.c. daily x 4, first dose immediately post-U
  Urine U Excretion: 205 ± 27 µg/kg
[2]; [7]
  Fecal U Excretion: 116 ± 46 µg/kg
  Urine U Excretion: 39 ± 5 µg/kg
  % Administered Dose Excreted: 15.5%
  Total U Excretion: 155 ± 48 ^d µg kg^−1
[2]; [8]
  Fecal U Excretion: 33 ± 4 µg/kg
  Urine U Excretion: 23 ± 4 µg/kg
  % Administered Dose Excreted: 5.6%
  Total U Excretion: 56 ± 7 µg/kg
[2]; [9]
  Fecal U Excretion: 25 ± 2 µg/kg
  Urine U Excretion: 11 ± 1 µg/kg
  % Administered Dose Excreted: 3.6%
  Total U Excretion: 36 ± 1 µg/kg
[2]; cumulative over 4 days, 300 µmol kg^−1 s.c. daily x 4
  administered dose of uranium excreted at the end of four days (urine + feces): 93%
[3]; [10]
  reduction in renal uranium content vs control: 74%
  administered uranium excreted (bile + urine): 34.6%
[3]; [11]
  reduction in renal uranium content vs control: 68%
  administered uranium excreted (bile + urine): 28.5%
[3]; [12]
  reduction in renal uranium content vs control: 35%
  administered uranium excreted (bile + urine): 28.6%
[4]
  iron excretion: 450 µg Fe kg^−1
rats
  nephrotoxicity: virtually eliminated nephrotoxicity

Reference: article PMC2861555 (International journal of radiation biology, 2009)
